Experimental data of several laboratories.
Each line is one published result; the experiments were not run side by side. Values after ≈ are worked out from the molar mass of the structure shown.
Organism: Enterococcus faecalis

Structure (SMILES) | test | test system | setting | endpoint | value
CCCCCCCCCCCCCCCC(=O)NS(=O)(=O)Oc1ccc(C)cc1 | microbial growth, broth dilution | ATCC33186 | – | MIC | 12.5 µg/mL (≈ 29.4 µM)
COc1ccc(OS(=O)(=O)NC(=O)CCCCc2ccccc2)cc1 | microbial growth | ATCC33186 | – | MIC | > 200 µg/mL
CC(C)CCCCCCCCCCCCCCc1cc(O)cc(O)c1 | microbial growth | ATCC29212 | – | IC50 | 16.9 µM
CCCCCCCCCCCCCCCC(=O)NS(=O)(=O)Oc1ccc(Cl)c(Cl)c1 | microbial growth, broth dilution | ATCC33186 | – | MIC | 0.8 µg/mL (≈ 1.66 µM)
COc1ccc(CNO)c(C)c1 | microbial growth | ATCC19433 | 8 h | MIC50 | < 80 µg/mL
CN[C@H](CC(C)C)C(=O)N[C@H]1C(=O)N[C@@H](CC(N)=O)C(=O)N[C@H]2C(=O)N[C@H]3C(=O)N[C@H](C(=O)N[C@H](C(=O)O)c4cc(O)cc(O)c4-c4cc3ccc4O)[C@H](O)c3ccc(c(Cl)c3)Oc3cc2cc(c3O[C@@H]2O[C@H](CO)[C@@H](O)[C@H](O)[C@H]2O[C@H]2C[C@](C)(N)[C@H](O)[C@H](C)O2)Oc2ccc(cc2Cl)[C@H]1O | microbial killing | – | drug-resistant strain, clinical isolate | MBC | 32 µg/mL (≈ 22.1 µM)
CC(C)CCCCCCCCCCCCCCCc1cc(O)cc(O)c1 | microbial growth | ATCC29212 | – | IC50 | 15.3 µM
CCCCCCCCCCCC(=O)NP(=O)(O)O | microbial growth | ATCC33186 | – | MIC | 200 µg/mL (≈ 716 µM)
C=C(NC(=O)C(=C)NC(=O)c1csc(C2=N[C@@H]3c4csc(n4)[C@H]4NC(=O)c5csc(n5)[C@H]([C@](C)(O)[C@@H](C)O)NC(=O)[C@H]5CSC(=N5)/C(=C/C)NC(=O)[C@H]([C@@H](C)O)NC(=O)c5csc(n5)[C@]3(CC2)NC(=O)[C@H](C)NC(=O)C(=C)NC(=O)[C@H](C)NC(=O)[C@H]([C@@H](C)CC)N[C@@H]2C=Cc3c([C@H](C)O)cc(nc3[C@H]2O)C(=O)O[C@@H]4C)n1)C(N)=O | microbial growth | VRE | – | MIC | 0.12 µg/mL (≈ 0.0721 µM)
CC(C)(O/N=C(\C(=O)N[C@@H]1C(=O)N2C(C(=O)[O-])=C(C[n+]3ccccc3)CS[C@H]12)c1csc(N)n1)C(=O)O | microbial killing | – | drug-resistant strain, clinical isolate | MBC | > 128 µg/mL
O=C(CCCCCCCCCCOc1ccccc1)NP(=O)(O)O | microbial growth | ATCC33186 | – | MIC | 100 µg/mL (≈ 280 µM)
CC1(C)S[C@@H]2[C@H](NC(=O)[C@H](N)c3ccccc3)C(=O)N2[C@H]1C(=O)O | microbial growth, well diffusion | ATCC51299 | 60000 µg/mL | inhibition zone | 28 mm
CCCCCCCCCCCCCCCC(=O)CP(=O)(O)O | microbial growth | ATCC33186 | – | MIC | 12.5 µg/mL (≈ 37.4 µM)
CC(C)C(C)CCCCCCCCCCCc1cc(O)cc(O)c1 (centres unmarked) | microbial growth | ATCC29212 | – | IC50 | 13.2 µM
